Laboratory results taken from ChEMBL document CHEMBL1130286, “Nicotinamide derivatives as a new class of gastric H+/K(+)-ATPase inhibitors. 1. Synthesis and structure-activity relationships of N-substituted 2-(benzhydryl- and benzylsulfinyl)nicotinamides” (J Med Chem, 1997).
The source made the active and inactive calls. The rule behind the calls is not given here.

Legend:
[1] = target: Potassium-transporting ATPase (Sus scrofa, UniProt P19156); assay: Inhibition of porcine gastric H+/K+ ATPase; format: tissue-based, Stomach
Summary of the method: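 Porcine gastric microsomes (15 µg protein) were preincubated 30 min at 37 °C with compound in 50 mM Tris-HCl pH 7.4, 4 mM MgCl₂ and 5 µg/mL gramicidin, with or without 20 mM KCl. Reaction was started with 2 mM ATP (final) and run 20 min at 37 °C, then stopped with trichloroacetic acid. Released phosphate was measured by the Sanui method. Activity was the K⁺-dependent rate, with the K⁺-free rate subtracted.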

[2] = target: Potassium-transporting ATPase (Oryctolagus cuniculus); assay: Inhibition of [14C]aminopyrine (AP) accumulation stimulated by dibutyryl cyclic AMP in isolated rabbit parietal cells
[3] = t1/2 is the time taken for the conversion of nicotinamides to isothiazolopyridine at pH=1.0; format: ADME
Summary of the method: (§1)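 Compound from a 10 µM DMSO solution was diluted into 100 mM HCl (pH 1) or pH-adjusted McIlvaine buffer (pH 3-7) containing Triton. Mixtures were incubated at 37 °C for various times. Remaining compound was measured by reversed-phase C18 HPLC (CH₃CN/10 mM phosphate pH 7.0) with UV detection at 254 nm, and half-lives were determined from these time points.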

[4] = t1/2 is the time taken for the conversion of nicotinamides to isothiazolopyridine at pH=3.0; format: ADME; summary of the method: as §1
[5] = t1/2 is the time taken for the conversion of nicotinamides to isothiazolopyridine at pH=7.0; format: ADME; summary of the method: as §1
[6] = t1/2 is the time taken for the conversion of nicotinamides to isothiazolopyridine at pH=5.0; format: ADME; summary of the method: as §1
[7] = organism: Rattus norvegicus; assay: Inhibition of histamine induced gastric acid secretion in pylorus-ligated rats; format: functional; settings: Stomach
Summary of the method: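 Male Wistar rats (~200 g) were fasted 24 h with water allowed, 4-7 per group. Under urethane (1 g/kg) the pylorus was ligated, and drug or vehicle was given intraduodenally right after ligation. Histamine (30 mg/kg) was given sc 30 min later. After 3 h, gastric juice volume was measured and acid titrated to pH 7 with 0.01 N NaOH. Total acid output versus controls gave percent inhibition.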

[8] = test system: Rattus norvegicus; assay: Percent inhibition of histamine induced gastric acid secretion in pylorus-ligated rats at 100 mg/Kg intraduodenal dose; Not effective; settings: Stomach
[9] = test system: Potassium-transporting ATPase (Oryctolagus cuniculus); assay: Percent inhibition of [14C]aminopyrine (AP) accumulation in dibutyryl cAMP stimulated rbbit parietal cells at 10 uM
[10] = test system: Rattus norvegicus; assay: Percent inhibition of histamine induced gastric acid secretion in pylorus-ligated rats at 100 mg/Kg intraduodenal dose; settings: Stomach
[11] = organism: Oryctolagus cuniculus; assay: Percent inhibition of [14C]aminopyrine (AP) accumulation stimulated by dibutyryl uM; format: functional
Summary of the method: (§2)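 Parietal cells were isolated from rabbit gastric tissue, and the cell-rich fraction (1-2 × 10⁷ cells/300 µL) was put in Earle's balanced salt solution. The medium held 5.6 kBq [¹⁴C]aminopyrine, 25 mM HEPES-NaOH pH 7.4, 0.2% BSA and test compound. Cells were stimulated with 1 mM dbcAMP at 37 °C for 30 min under 95% O₂/5% CO₂, then centrifuged, solubilized and scintillation-counted. Counts with 0.1 mM dinitrophenol were subtracted, and IC50 came from regression lines.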

[12] = organism: Oryctolagus cuniculus; assay: Percent inhibition of [14C]aminopyrine (AP) accumulation stimulated by dibutyryl uM; Not effective; format: functional; summary of the method: as §2
[13] = organism: Oryctolagus cuniculus; assay: Percent inhibition of [14C]aminopyrine (AP) accumulation stimulated by dibutyryl cyclic AMP in isolated rabbit parietal cells; format: functional; summary of the method: as §2
[14] = test system: Rattus norvegicus; assay: Percent inhibition of histamine induced gastric acid secretion in pylorus-ligated rats at 10 mg/Kg intraduodenal dose; settings: Stomach
[15] = test system: Rattus norvegicus; assay: Percent inhibition of histamine induced gastric acid secretion in pylorus-ligated rats at 3 mg/Kg intraduodenal dose; settings: Stomach
[16] = test system: Rattus norvegicus; assay: Percent inhibition of histamine induced gastric acid secretion in pylorus-ligated rats at 100 mg/Kg […] dose; Not effective; format: functional, organism-based; settings: Stomach

Chain of Potassium-transporting ATPase (P18434 whole entry): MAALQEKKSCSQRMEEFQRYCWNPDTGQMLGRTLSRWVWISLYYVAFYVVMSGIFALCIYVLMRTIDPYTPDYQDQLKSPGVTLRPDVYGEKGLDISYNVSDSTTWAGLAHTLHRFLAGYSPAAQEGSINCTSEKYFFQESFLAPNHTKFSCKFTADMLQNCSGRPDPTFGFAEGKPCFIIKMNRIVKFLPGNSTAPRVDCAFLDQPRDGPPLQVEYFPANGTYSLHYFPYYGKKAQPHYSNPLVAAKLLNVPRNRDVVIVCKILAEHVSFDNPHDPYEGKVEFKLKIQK
Chain of Potassium-transporting ATPase (P19156 whole entry): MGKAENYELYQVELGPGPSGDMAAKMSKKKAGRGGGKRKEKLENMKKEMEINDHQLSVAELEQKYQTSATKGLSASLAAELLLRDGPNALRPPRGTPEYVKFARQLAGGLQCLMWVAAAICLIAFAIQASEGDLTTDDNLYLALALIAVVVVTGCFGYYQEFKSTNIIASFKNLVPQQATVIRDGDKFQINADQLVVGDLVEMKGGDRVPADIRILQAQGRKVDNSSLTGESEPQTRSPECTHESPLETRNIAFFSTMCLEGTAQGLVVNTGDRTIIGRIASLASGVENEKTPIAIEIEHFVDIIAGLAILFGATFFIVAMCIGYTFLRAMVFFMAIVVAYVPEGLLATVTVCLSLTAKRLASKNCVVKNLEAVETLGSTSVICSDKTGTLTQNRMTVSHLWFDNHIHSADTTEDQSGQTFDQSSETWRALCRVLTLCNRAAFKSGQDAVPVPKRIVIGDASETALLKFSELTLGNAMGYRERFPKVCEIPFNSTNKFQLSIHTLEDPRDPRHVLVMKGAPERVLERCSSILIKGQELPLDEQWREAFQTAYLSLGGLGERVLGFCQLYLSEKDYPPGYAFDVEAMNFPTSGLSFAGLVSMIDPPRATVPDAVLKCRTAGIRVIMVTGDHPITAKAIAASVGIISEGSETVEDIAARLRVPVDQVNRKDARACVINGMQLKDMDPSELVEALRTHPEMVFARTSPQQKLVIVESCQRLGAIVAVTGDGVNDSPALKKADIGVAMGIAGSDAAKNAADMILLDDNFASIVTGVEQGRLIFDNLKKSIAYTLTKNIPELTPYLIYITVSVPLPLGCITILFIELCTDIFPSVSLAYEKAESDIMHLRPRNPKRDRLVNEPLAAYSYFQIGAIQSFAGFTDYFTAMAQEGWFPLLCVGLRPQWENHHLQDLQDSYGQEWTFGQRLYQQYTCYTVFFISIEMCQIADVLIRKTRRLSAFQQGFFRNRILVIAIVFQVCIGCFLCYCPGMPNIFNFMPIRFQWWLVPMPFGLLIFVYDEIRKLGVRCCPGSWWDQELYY

## COc1ccc(C[S+]([O-])c2ncccc2C(=O)Nc2ccncc2)c(OC)c1C (stereo not given)
[1]
  IC50: > 100 µM
[2]
  IC50: 16.6 µM
[3]
  half-life: 7.2 min
[4]
  half-life: 11.6 h

## COc1ccnc(C[S+]([O-])c2nc3ccc(OC(F)F)cc3[nH]2)c1OC (stereo not given) [PANTOPRAZOLE]
[5]
  half-life: 23.1 h
[6]
  half-life: 70.2 min

## CCOc1cc(OC)ccc1C[S+]([O-])c1ncccc1C(=O)Nc1ccncc1 (stereo not given)
[1]
  IC50: > 100 µM
[7]
  ED50: 19 mg/kg
[2]
  IC50: 0.45 µM
[3]
  half-life: < 1.2 min
[4]
  half-life: 0.71 h

## COc1cc(C)c(C[S+]([O-])c2ncccc2C(=O)Nc2ccncc2)c(OC)c1 (stereo not given)
[1]
  IC50: > 100 µM
[7]
  ED50: 5.7 mg/kg
[2]
  IC50: 0.46 µM
[3]
  half-life: < 1.2 min
[4]
  half-life: 0.09 h
[6]
  half-life: 257 min

## O=C(Nc1cccnc1)c1cccnc1[S+]([O-])C(c1ccccc1)c1ccccc1 (stereo not given)
[8]
  inhibition: inactive
[9]
  inhibition: 43.7%

## O=c1c2cccnc2sn1-c1ccncc1
[1]
  IC50: 0.22 µM

## O=C(Nc1ccc2ncccc2c1)c1cccnc1[S+]([O-])C(c1ccccc1)c1ccccc1 (stereo not given)
[10]
  inhibition in vivo at 100 mg/kg: 21.7%
[9]
  inhibition: 61.8%

## COc1ccc(C[S+]([O-])c2ncccc2C(=O)Nc2ccncc2)c(OC)c1 (stereo not given)
[5]
  half-life: > 100 h
[1]
  IC50: > 100 µM
[7]
  ED50: 4.2 mg/kg
[2]
  IC50: 0.59 µM
[3]
  half-life: < 1.2 min
[4]
  half-life: 0.84 h
[6]
  half-life: 2310 min

## CN(C)CCc1ccc(NC(=O)c2cccnc2[S+]([O-])C(c2ccccc2)c2ccccc2)cc1 (stereo not given)
[11]
  Inhibition: 7.4%
[9]
  inhibition: 93.5%

## COc1ccc(C[S+]([O-])c2ncccc2C(=O)Nc2ccncc2)c(OCCO)c1 (stereo not given)
[2]
  IC50: 59 µM
[3]
  half-life: < 1.2 min
[4]
  half-life: 1.78 h

## Cc1ccc(C(c2ccc(C)cc2)[S+]([O-])c2ncccc2C(=O)Nc2cccc3ncccc23)cc1 (stereo not given)
[10]
  inhibition in vivo at 100 mg/kg: 30.4%
[9]
  inhibition: 74.1%

## CC(C)Cn1sc2ncccc2c1=O
[1]
  IC50: 0.53 µM

## COc1ccc(C[S+]([O-])c2ncccc2C(=O)Nc2ccncc2)c(OC)c1OC (stereo not given)
[3]
  half-life: 27 min
[9]
  inhibition: 19.6%
[4]
  half-life: 116 h

## O=C(Nc1ccccc1)c1cccnc1[S+]([O-])C(c1ccccc1)c1ccccc1 (stereo not given)
[9]
  inhibition: 5%

## COc1cc(OC)c(C[S+]([O-])c2ncccc2C(=O)Nc2ccncc2)c(OC)c1 (stereo not given)
[1]
  IC50: 7.3 µM
[7]
  ED50: 6.8 mg/kg
[2]
  IC50: 1.2 µM
[3]
  half-life: < 1.2 min
[4]
  half-life: < 0.03 h
[6]
  half-life: 17.4 min

## O=C(Nc1cccc2ccccc12)c1cccnc1[S+]([O-])C(c1ccccc1)c1ccccc1 (stereo not given)
[12]
  inhibition: inactive

## COc1ccc(C[S+]([O-])c2ncccc2C(=O)Nc2ccncc2)c(OCCF)c1 (stereo not given)
[1]
  IC50: > 100 µM
[7]
  ED50: 8.1 mg/kg
[2]
  IC50: 1.7 µM
[3]
  half-life: < 1.2 min
[4]
  half-life: 3.3 h

## Cc1cc(C)c2ccc(NC(=O)c3cccnc3[S+]([O-])C(c3ccccc3)c3ccccc3)nc2n1 (stereo not given)
[8]
  inhibition: inactive
[9]
  inhibition: 68.6%

## COc1ccc(C[S+]([O-])c2ncccc2C(=O)Nc2ccncc2)cc1 (stereo not given)
[10]
  inhibition in vivo at 100 mg/kg: 44.4%
[3]
  half-life: 128 min
[9]
  inhibition: 33.1%

## COc1ccc2[nH]c([S+]([O-])Cc3ncc(C)c(OC)c3C)nc2c1 (stereo not given) [OMEPRAZOLE]
[5]
  half-life: 10.5 h
[7]
  ED50: 4.1 mg/kg
[6]
  half-life: 19.2 min

## O=C(Nc1cnccn1)c1cccnc1[S+]([O-])C(c1ccccc1)c1ccccc1 (stereo not given)
[12]
  inhibition: inactive

## O=c1c2cccnc2sn1-c1ccccc1
[1]
  IC50: 0.19 µM

## O=C(Nc1ccncc1)c1cccnc1[S+]([O-])C(c1ccccc1)c1ccccc1 (stereo not given)
[10]
  inhibition in vivo at 100 mg/kg: 30.2%
[9]
  inhibition: 55%

## O=C(Nc1nccs1)c1cccnc1[S+]([O-])C(c1ccccc1)c1ccccc1 (stereo not given)
[9]
  inhibition: 14.7%

## COc1cc(OC)c(OC)cc1C[S+]([O-])c1ncccc1C(=O)Nc1ccncc1 (stereo not given)
[1]
  IC50: > 100 µM
[10]
  inhibition in vivo at 100 mg/kg: 21.7%
[3]
  half-life: < 1.2 min
[9]
  inhibition: 32.5%
[4]
  half-life: 0.14 h

## O=C(Nc1c2ccccc2nc2ccccc12)c1cccnc1[S+]([O-])C(c1ccccc1)c1ccccc1 (stereo not given)
[9]
  inhibition: 47.6%

## COCOCCOc1cc(OC)ccc1C[S+]([O-])c1ncccc1C(=O)Nc1ccncc1 (stereo not given)
[13]
  IC50: 2 µM
[3]
  half-life: < 1.2 min
[14]
  inhibition in vivo at 10 mg/kg: 76.6%
[4]
  half-life: 2.75 h
[15]
  inhibition in vivo at 3 mg/kg: 14.4%

## CC(C)CNC(=O)c1cccnc1[S+]([O-])C(c1ccccc1)c1ccccc1 (stereo not given)
[9]
  inhibition: 1.3%

## Cc1ccc(C(c2ccc(C)cc2)[S+]([O-])c2ncccc2C(=O)Nc2ccncc2)cc1 (stereo not given)
[10]
  inhibition in vivo at 100 mg/kg: 48.1%
[2]
  IC50: 1.5 µM

## COCOc1cc(OC)ccc1C[S+]([O-])c1ncccc1C(=O)Nc1ccncc1 (stereo not given)
[13]
  IC50: 2.2 µM
[10]
  inhibition in vivo at 100 mg/kg: 37.7%
[3]
  half-life: < 1.2 min
[4]
  half-life: 8.25 h

## O=C(Nc1ncccn1)c1cccnc1[S+]([O-])C(c1ccccc1)c1ccccc1 (stereo not given)
[12]
  inhibition: inactive

## Nc1ccc(NC(=O)c2cccnc2[S+]([O-])C(c2ccccc2)c2ccccc2)cc1 (stereo not given)
[9]
  inhibition: 57.4%

## Cc1c(OCC(F)(F)F)ccnc1C[S+]([O-])c1nc2ccccc2[nH]1 (stereo not given) [LANSOPRAZOLE]
[5]
  half-life: 6.08 h
[6]
  half-life: 16.8 min

## CN(C)c1ccc(NC(=O)c2cccnc2[S+]([O-])C(c2ccccc2)c2ccccc2)cc1 (stereo not given)
[9]
  inhibition: 58.3%

## COc1cc(OC)c(C[S+]([O-])c2ncccc2C(=O)Nc2ccncc2)cc1Br (stereo not given)
[10]
  inhibition in vivo at 100 mg/kg: 34.8%
[2]
  IC50: 1.9 µM
[3]
  half-life: 4.2 min
[4]
  half-life: 28.8 h

## COc1ncccc1NC(=O)c1cccnc1[S+]([O-])C(c1ccccc1)c1ccccc1 (stereo not given)
[12]
  inhibition: inactive

## Cc1ccc2cccc(NC(=O)c3cccnc3[S+]([O-])C(c3ccccc3)c3ccccc3)c2n1 (stereo not given)
[9]
  inhibition: 24.4%

## O=C(Nc1ccccn1)c1cccnc1[S+]([O-])C(c1ccccc1)c1ccccc1 (stereo not given)
[11]
  Inhibition: 8%

## CCOc1ccc(C[S+]([O-])c2ncccc2C(=O)Nc2ccncc2)c(OCC)c1 (stereo not given)
[1]
  IC50: > 100 µM
[7]
  ED50: 11.2 mg/kg
[2]
  IC50: 0.4 µM
[3]
  half-life: < 1.2 min
[4]
  half-life: 0.49 h

## COc1cccc(OC)c1C[S+]([O-])c1ncccc1C(=O)Nc1ccncc1 (stereo not given)
[1]
  IC50: > 100 µM
[10]
  inhibition in vivo at 100 mg/kg: 60.7%
[2]
  IC50: 26 µM
[3]
  half-life: 39.6 min
[14]
  inhibition in vivo at 10 mg/kg: 12.7%
[4]
  half-life: 38.5 h

## COc1cc(C[S+]([O-])c2ncccc2C(=O)Nc2ccncc2)cc(OC)c1OC (stereo not given)
[3]
  half-life: 462 min
[9]
  inhibition: 11.3%

## O=C(NC1CCN(Cc2ccccc2)CC1)c1cccnc1[S+]([O-])C(c1ccccc1)c1ccccc1 (stereo not given)
[16]
  inhibition: inactive
